# Test results published in ChEMBL document CHEMBL4819106, “Aminopyrazole based CDK9 PROTAC sensitizes pancreatic cancer cells to venetoclax” (Bioorg Med Chem Lett, 2021).
# What was measured:
# [1] = molecular target: T1, Cyclin-dependent kinase 5 (Homo sapiens, UniProt Q00535); experiment: Inhibition of CDK5 (unknown origin)
# [2] = molecular target: T2, Cyclin-dependent kinase 9 (Homo sapiens, UniProt P50750); experiment: Inhibition of CDK9 (unknown origin)
# [3] = molecular target: T1, Cyclin-dependent kinase 5; experiment: Binding affinity to CDK5 (unknown origin)
# [4] = molecular target: T2, Cyclin-dependent kinase 9; experiment: Binding affinity to CDK9 (unknown origin)
# MIA PaCa-2 = experiment: Antiproliferative activity against human MIA PaCa-2 cells assessed as cell growth inhibition at 5 uM measured after 3 days by Prestoblue assay relative to control; format: functional; settings: MIA PaCa-2, 72 h, time 3 day, read-out: GI
# Outline: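 MiaPaCa2 cells were exposed for 3 days to single agents (Bcl2-family inhibitors or CDK9 degrader) at equimolar concentration. Viability was read by PrestoBlue.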
# T1 sequence (Q00535 whole entry): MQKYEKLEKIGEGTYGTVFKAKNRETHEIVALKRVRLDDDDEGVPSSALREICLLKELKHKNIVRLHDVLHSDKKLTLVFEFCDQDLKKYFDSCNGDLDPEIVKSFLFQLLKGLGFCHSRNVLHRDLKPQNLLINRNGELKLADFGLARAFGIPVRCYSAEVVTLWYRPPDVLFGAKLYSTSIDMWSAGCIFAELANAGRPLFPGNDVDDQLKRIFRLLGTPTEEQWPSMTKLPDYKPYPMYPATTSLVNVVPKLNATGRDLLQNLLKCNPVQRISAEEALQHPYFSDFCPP
# T2 sequence (P50750 whole entry): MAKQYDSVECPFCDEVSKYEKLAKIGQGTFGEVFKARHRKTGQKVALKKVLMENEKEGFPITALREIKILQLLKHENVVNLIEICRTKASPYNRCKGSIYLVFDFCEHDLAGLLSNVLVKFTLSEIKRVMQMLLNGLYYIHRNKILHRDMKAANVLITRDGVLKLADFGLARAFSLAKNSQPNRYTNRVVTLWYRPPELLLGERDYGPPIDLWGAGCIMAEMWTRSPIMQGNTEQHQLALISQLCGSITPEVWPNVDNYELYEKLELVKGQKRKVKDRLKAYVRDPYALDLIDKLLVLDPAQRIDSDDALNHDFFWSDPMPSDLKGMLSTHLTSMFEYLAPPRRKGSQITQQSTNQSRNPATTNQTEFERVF
IC50 [1] [nM],IC50 [2] [nM],Kd [3] [nM],Kd [4] [nM],Compound,inhibition of growth at 5 µM (MIA PaCa-2) [%]
32,1080,230,1060,COc1ccc(CC(=O)Nc2cc(C3CCC3)[nH]n2)cc1,–
–,–,–,–,CC1(C)CCC(c2ccc(Cl)cc2)=C(CN2CCN(c3ccc(C(=O)NS(=O)(=O)c4ccc(N[C@H](CCN5CCOCC5)CSc5ccccc5)c(S(=O)(=O)C(F)(F)F)c4)cc3)CC2)C1 [NAVITOCLAX],50
